Legend:
Format in all cases: functional
[1] = Selectivity ratio of IC50 for cytotoxicity against human A-431 cells assessed as cell growth inhibition to IC50 for cytotoxicity against human A-431 cells expressing ABCB1 assessed as cell growth inhibition
[2] = Selectivity ratio of IC50 for cytotoxicity against human MES-SA cells assessed as cell growth inhibition to IC50 for cytotoxicity against multidrug resistance human MES-SA/Dx5 cells assessed as cell growth inhibition
[3] = Selectivity ratio of IC50 for cytotoxicity against human MES-SA cells assessed as cell growth inhibition in presence of P-gp inhibitor Tariquidar to IC50 for cytotoxicity against multidrug resistance human MES-SA/Dx5 cells assessed as cell growth inhibition in presence of P-gp inhibitor Tariquidar
MES-SA [4] = experiment: Cytotoxicity against human MES-SA cells assessed as cell growth inhibition incubated for 72 hrs by PrestoBlue reagent based cell viability assay
Summary of the method: (§1)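 MES-SA and doxorubicin-selected MES-SA/Dx5 cells in DMEM with 10% FBS, 5 mmol/L glutamine, penicillin/streptomycin; 5000 cells/well attached 24 h, serial compound dilutions for 72 h, with or without 1 μM tariquidar. 5% PrestoBlue added after supernatant removal, 1 h at 37 °C, read ex 555/em 585 nm. Mean IC50 with SD, 2–53 independent assays.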

MES-SA/Dx5 [5] = experiment: Cytotoxicity against multidrug resistance human MES-SA/Dx5 cells assessed as cell growth inhibition incubated for 72 hrs by PrestoBlue reagent based cell viability assay; conditions: MES-SA/Dx5, 72 h; summary of the method: as §1
MES-SA/Dx5 [6] = experiment: Cytotoxicity against multidrug resistance human MES-SA/Dx5 cells assessed as cell growth inhibition incubated for 72 hrs in presence of P-gp inhibitor Tariquidar by PrestoBlue reagent based cell viability assay; conditions: MES-SA/Dx5, 72 h; summary of the method: as §1
MES-SA [7] = experiment: Cytotoxicity against human MES-SA cells assessed as cell growth inhibition incubated for 72 hrs in presence of P-gp inhibitor Tariquidar by PrestoBlue reagent based cell viability assay; summary of the method: as §1
A-431 [8] = experiment: Cytotoxicity against human A-431 cells assessed as cell growth inhibition after 72 hrs by PrestoBlue reagent based cell viability assay; conditions: A-431, 72 h
Summary of the method: (§2)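 A431 and retrovirally P-gp (ABCB1)-transduced A431 cells kept in supplemented DMEM; 5000 cells/well attached 24 h, then serial compound dilutions for 72 h. Medium removed, 5% PrestoBlue (resazurin) added, 1 h at 37 °C, fluorescence ex 555/em 585 nm.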

A-431 [9] = experiment: Cytotoxicity against human A-431 cells expressing ABCB1 assessed as cell growth inhibition incubated for 72 hrs by PrestoBlue reagent based cell viability assay; conditions: A-431, 72 h; summary of the method: as §2

Oc1c(CN2CCCCC2)cc(Cl)c2cccnc12
Ratio IC50 [1]: 3.9

Oc1ccc(CN2CCOCC2)c2cccnc12
Ratio IC50 [2]: 0.7

COCc1cc(CN2CCC(C)CC2)c(O)c2ncccc12
Ratio IC50 [3]: 1.4 | Ratio IC50 [1]: 6.1

Oc1c(C(c2cccnc2)N2CCOCC2)cc(Cl)c2cccnc12 (stereo unspecified)
Ratio IC50 [2]: 1.6

Oc1c(C(c2ccncc2)N2CCOCC2)ccc2cccnc12 (stereo unspecified)
Ratio IC50 [3]: 1.4

COCc1cc(CN2CCOCC2)c(O)c2ncccc12
Ratio IC50 [3]: 1.1 | Ratio IC50 [2]: 1.7 | Ratio IC50 [1]: 2.8

Oc1ccc(CN2CCCCCC2)c2cccnc12
Ratio IC50 [2]: 1.2

CN1CCN(C(c2ccncc2)c2ccc3cccnc3c2O)CC1 (stereo unspecified)
Ratio IC50 [3]: 1.6

CC1CCN(Cc2cc(COC(C)C)c3cccnc3c2O)CC1
Ratio IC50 [1]: 4.1

Oc1c(C(c2cccnc2)N2CCCC2)ccc2cccnc12 (stereo unspecified)
Ratio IC50 [2]: 1.8

Oc1c(CN2CCCCC2)ccc2cccnc12
Ratio IC50 [1]: 4.1

CCN(CC)Cc1ccc2cccnc2c1O
Ratio IC50 [1]: 2.7

CCN(CC)Cc1cc(Cl)c2cccnc2c1O
Ratio IC50 [1]: 6.2

CN1CCN(Cc2cc(Cl)c3cccnc3c2O)CC1
Ratio IC50 [1]: 2.3

Oc1c(CN2CCN(c3ccc(F)cc3)CC2)cc(Cl)c2cccnc12
Ratio IC50 [1]: 1.3

CCN1CCN(C(c2cccs2)c2ccc3cccnc3c2O)CC1 (stereo unspecified)
Ratio IC50 [2]: 0.6

CCOC(=O)C1CCN(Cc2cc(Cl)c3cccnc3c2O)CC1
Ratio IC50 [1]: 4.1

COCc1cc(CN2CCCCC2)c(O)c2ncccc12
Ratio IC50 [3]: 1.3 | Ratio IC50 [1]: 6.3

CN1CCN(Cc2ccc3cccnc3c2O)CC1
Ratio IC50 [1]: 2.3

CCOCc1cc(CN2CCC(C)CC2)c(O)c2ncccc12
Ratio IC50 [3]: 1.5 | Ratio IC50 [1]: 5

Oc1c(C(c2ccncc2)N2CCCCC2)ccc2cccnc12 (stereo unspecified)
Ratio IC50 [2]: 1.9 | Ratio IC50 [1]: 7.8

Oc1ccc(CN2CCCC2)c2cccnc12
Ratio IC50 [2]: 1.5

Oc1cccc2cccnc12 [OXYQUINOLINE]
Ratio IC50 [3]: 2.3

CCOCc1cc(CN2CCOCC2)c(O)c2ncccc12
Ratio IC50 [2]: 1.9 | Ratio IC50 [1]: 4.1

COCc1cc(CN2CCN(C)CC2)c(O)c2ncccc12
Ratio IC50 [1]: 2.9

CN1CCN(Cc2cnc3ccccc3c2O)CC1
Ratio IC50 [2]: 1.99

Oc1c(CN2CCCCC2)cc(Br)c2cccnc12
Ratio IC50 [2]: 10.8 | Ratio IC50 [1]: 3.2

CC(C)OCc1cc(CN2CCN(c3ccccc3)CC2)c(O)c2ncccc12
Ratio IC50 [3]: 1.5 | Ratio IC50 [2]: 4.3 | Ratio IC50 [1]: 3.9

CCOCc1cc(CN2CCCCC2)c(O)c2ncccc12
Ratio IC50 [1]: 6

Oc1c(CN2CCOCC2)cc(Br)c2cccnc12
Ratio IC50 [3]: 1.5 | Ratio IC50 [2]: 2.5 | Ratio IC50 [1]: 3.1

Cc1ccccc1N1CCN(Cc2ccc(O)c3ncccc23)CC1
Ratio IC50 [1]: 0.7

CCN1CCN(C(c2ccccn2)c2cc(Cl)c3cccnc3c2O)CC1 (stereo unspecified)
Ratio IC50 [2]: 1.2

CCN1CCN(C(c2cccnc2)c2cc(Cl)c3cccnc3c2O)CC1 (stereo unspecified)
Ratio IC50 [2]: 0.9

CCN1CCN(Cc2ccc(O)c3ncccc23)CC1
Ratio IC50 [2]: 0.8

COCc1cc(CN2CCN(c3ccccc3)CC2)c(O)c2ncccc12
Ratio IC50 [2]: 2.2 | Ratio IC50 [1]: 3.9

Oc1c(C(c2ccccn2)N2CCOCC2)ccc2cccnc12 (stereo unspecified)
Ratio IC50 [2]: 1.6

CN1CCN(C(c2cccs2)c2ccc3cccnc3c2O)CC1 (stereo unspecified)
Ratio IC50 [2]: 0.8

Oc1c(C(c2ccccn2)N2CCCC2)ccc2cccnc12 (stereo unspecified)
Ratio IC50 [1]: 4.4

Oc1ccccc1CN1CCNCC1
IC50 (MES-SA [4]; read-out: IC50): > 100 µM | IC50 (MES-SA/Dx5 [5]; read-out: IC50): > 100 µM

CCOCc1cc(CN2CCN(C)CC2)c(O)c2ncccc12
Ratio IC50 [3]: 1.3 | Ratio IC50 [1]: 2.9

Oc1c(C(c2ccccc2)N2CCOCC2)ccc2cccnc12 (stereo unspecified)
Ratio IC50 [2]: 1.8

Oc1c(C(c2ccccn2)N2CCCCC2)cc(Cl)c2cccnc12 (stereo unspecified)
Ratio IC50 [3]: 2.5 | Ratio IC50 [1]: 2.1

Oc1c(CN2CCCC2)cc(Br)c2cccnc12
Ratio IC50 [3]: 1.5 | IC50 (MES-SA/Dx5 [6]): 2.69 µM | Ratio IC50 [2]: 9.8 | Ratio IC50 [1]: 2.9

CC1CCN(Cc2cc(Cl)c3cccnc3c2O)CC1
Ratio IC50 [1]: 6.1

Oc1c(CN2CCc3ccccc3C2)ccc2cccnc12
Ratio IC50 [3]: 1.5 | IC50 (MES-SA [7]; read-out: IC50): 2.59 µM | Ratio IC50 [1]: 2

CCCOCc1cc(CN2CCCCC2)c(O)c2ncccc12
Ratio IC50 [3]: 1.5 | Ratio IC50 [1]: 4.6

Oc1c(C(c2ccccc2)N2CCCCC2)cc(Cl)c2cccnc12 (stereo unspecified)
Ratio IC50 [2]: 1.1

Oc1c(CN2CCCC2)ccc2cccnc12
Ratio IC50 [1]: 5.2

CN1CCN(C(c2cccnc2)c2ccc3cccnc3c2O)CC1 (stereo unspecified)
Ratio IC50 [2]: 1.5

CCN1CCN(C(c2cc(Cl)c3cccnc3c2O)N2CCCC2)CC1 (stereo unspecified)
Ratio IC50 [3]: 1.3 | IC50 (MES-SA/Dx5 [6]): 2.45 µM | IC50 (MES-SA [4]; read-out: pIC50 (converted)): 3.31 µM | Ratio IC50 [2]: 2.8 | IC50 (MES-SA [7]; read-out: pIC50 (converted)): 3.31 µM | IC50 (A-431 [8]): 8.71 µM | IC50 (A-431 [9]): 5.13 µM | Ratio IC50 [1]: 1.7 | IC50 (MES-SA/Dx5 [5]; read-out: pIC50 (converted)): 1.17 µM

Oc1ccc(CN2CCN(c3ccccc3)CC2)c2cccnc12
Ratio IC50 [2]: 0.9

CN1CCN(C(c2ccccn2)c2cc(Cl)c3cccnc3c2O)CC1 (stereo unspecified)
Ratio IC50 [2]: 1.2 | Ratio IC50 [1]: 2.8

Oc1c(C(c2ccccn2)N2CCOCC2)cc(Cl)c2cccnc12 (stereo unspecified)
Ratio IC50 [2]: 1.6

Oc1c(C(c2ccncc2)N2CCCC2)ccc2cccnc12 (stereo unspecified)
Ratio IC50 [2]: 1.6

Cc1ccc(C(c2cc(Cl)c3cccnc3c2O)N2CCCC2)cc1 (stereo unspecified)
Ratio IC50 [2]: 2.3

CC(C)OCc1cc(CN2CCCCC2)c(O)c2ncccc12
Ratio IC50 [3]: 1.3 | Ratio IC50 [1]: 3.9

CC(C)OCc1cc(CN2CCOCC2)c(O)c2ncccc12
Ratio IC50 [1]: 2.5

CCCOCc1cc(CN2CCN(C)CC2)c(O)c2ncccc12
Ratio IC50 [3]: 1.7 | Ratio IC50 [1]: 3

CCCOCc1cc(CN2CCN(c3ccccc3)CC2)c(O)c2ncccc12
Ratio IC50 [3]: 1.7 | Ratio IC50 [1]: 2.4

Oc1c(CN2CCN(c3ccccc3)CC2)cc(Cl)c2cccnc12
Ratio IC50 [2]: 6 | Ratio IC50 [1]: 1.3

CCOCc1cc(CN2CCN(c3ccccc3)CC2)c(O)c2ncccc12
Ratio IC50 [3]: 1.5 | Ratio IC50 [1]: 3.1

CCOCc1cc(CN2CCCC2)c(O)c2ncccc12
Ratio IC50 [3]: 1.7 | Ratio IC50 [1]: 6

COCc1cc(CN2CCCC2)c(O)c2ncccc12
Ratio IC50 [3]: 3 | Ratio IC50 [1]: 13.1

Oc1c(CN2CCCCCC2)cc(Cl)c2cccnc12
Ratio IC50 [3]: 1.3 | Ratio IC50 [1]: 2.1

Oc1c(C(c2cccs2)N2CCOCC2)cc(Cl)c2cccnc12 (stereo unspecified)
Ratio IC50 [2]: 0.6

Oc1c(CN2CCCC2)cc(Cl)c2cccnc12
Ratio IC50 [1]: 3.8

Oc1c(C(c2ccccn2)N2CCCC2)cc(Cl)c2cccnc12 (stereo unspecified)
Ratio IC50 [1]: 3.7

CCN1CCN(C(c2cccnc2)c2ccc3cccnc3c2O)CC1 (stereo unspecified)
Ratio IC50 [3]: 1 | Ratio IC50 [2]: 2.1

Oc1c(C(c2cccs2)N2CCCCC2)ccc2cccnc12 (stereo unspecified)
Ratio IC50 [2]: 0.8

CCCCOCc1cc(CN2CCN(C)CC2)c(O)c2ncccc12
Ratio IC50 [1]: 2.4

Oc1c(CN2CCN(c3ccccn3)CC2)cc(Cl)c2cccnc12
Ratio IC50 [1]: 1.2
